In ChEMBL document CHEMBL3259631, “Identification of the first potent, selective and bioavailable PPARα antagonist” (Bioorg Med Chem Lett, 2014):
≈ marks a conversion by molar mass, not a printed value.

Tests used:
[1] = target: T1, Peroxisome proliferator-activated receptor alpha (Homo sapiens, UniProt Q07869); test: Antagonist activity at human PPAR-alpha assessed as inhibition of GW7647-induced effect after overnight incubation by cell-based luciferase reporter gene assay
T1 sequence (Q07869 whole entry): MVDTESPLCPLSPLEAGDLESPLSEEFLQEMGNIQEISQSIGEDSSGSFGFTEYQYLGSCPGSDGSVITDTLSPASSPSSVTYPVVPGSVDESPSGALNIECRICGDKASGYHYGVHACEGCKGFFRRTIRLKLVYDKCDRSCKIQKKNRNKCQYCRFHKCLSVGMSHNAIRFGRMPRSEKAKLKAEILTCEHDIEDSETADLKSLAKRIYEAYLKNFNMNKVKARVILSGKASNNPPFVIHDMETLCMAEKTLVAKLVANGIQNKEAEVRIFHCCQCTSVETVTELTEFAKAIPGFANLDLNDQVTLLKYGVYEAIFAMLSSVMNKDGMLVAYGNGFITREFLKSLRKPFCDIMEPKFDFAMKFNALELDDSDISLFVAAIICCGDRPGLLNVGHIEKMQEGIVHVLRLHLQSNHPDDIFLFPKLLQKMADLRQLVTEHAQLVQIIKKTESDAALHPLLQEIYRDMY

Plasma = test: (§1) Metabolic stability in mouse plasma assessed as compound remaining at 1 uM after 24 hrs by LC-MS/MS analysis; assay type: ADME, cell-free; conditions: 24 h, 1 µM
Procedure, shortened: (§2)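 A 30 mM DMSO stock was diluted to 100 µM in acetonitrile, then spiked into thawed mouse plasma (1 µM final) and incubated at 37 °C. Aliquots were precipitated in acetonitrile containing buspirone, shaken 5 min and centrifuged at 4000g for 10 min. Supernatant was analysed by LC-MS/MS. Percent remaining = concentration at each time / t0 concentration × 100; mean of at least three experiments.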

[2] = Solubility of the compound in aqueous buffer at pH 7.4 after 24 hrs by LC-MS/MS analysis; assay type: physicochemical
Procedure, shortened: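 Compound from a 10 mM DMSO stock was added to pH 7.4 buffer, vortexed 2 min, then shaken on an orbital shaker for 24 h at room temperature. Samples were then vacuum-filtered through a polycarbonate membrane before measurement.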

[3] = target: T1, Peroxisome proliferator-activated receptor alpha; test: Agonist activity at human PPAR-alpha
[4] = Metabolic stability in mouse plasma assessed as compound remaining at 1 uM after 30 mins by LC-MS/MS analysis; assay type: ADME, cell-free; conditions: read-out: Stability; procedure, shortened: as §2
[5] = Metabolic stability in mouse plasma assessed as compound remaining at 1 uM after 60 mins by LC-MS/MS analysis; assay type: ADME, cell-free; conditions: read-out: Stability; procedure, shortened: as §2
[6] = as §1; assay type: ADME, cell-free; conditions: read-out: Stability; procedure, shortened: as §2
[7] = AUC in CD-1 mouse at 30 mg/kg, ip; assay type: ADME, organism-based; set-up: dose 30 mg/kg, route intraperitoneal; conditions: plasma
Procedure, shortened: (§3)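 Mouse pharmacokinetics in CD1 mice given a single intraperitoneal dose of 30 mpk, formulated in saline or in 98% saline/2% tween.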

[8] = Cmax in CD-1 mouse at 30 mg/kg, ip after 1 hr; assay type: ADME, organism-based; set-up: dose 30 mg/kg, route intraperitoneal; conditions: in vivo; procedure, shortened: as §3
[9] = target: T2, Peroxisome proliferator-activated receptor delta (Homo sapiens, UniProt Q03181); test: Inhibition of human PPAR-delta
T2 sequence (Q03181 whole entry): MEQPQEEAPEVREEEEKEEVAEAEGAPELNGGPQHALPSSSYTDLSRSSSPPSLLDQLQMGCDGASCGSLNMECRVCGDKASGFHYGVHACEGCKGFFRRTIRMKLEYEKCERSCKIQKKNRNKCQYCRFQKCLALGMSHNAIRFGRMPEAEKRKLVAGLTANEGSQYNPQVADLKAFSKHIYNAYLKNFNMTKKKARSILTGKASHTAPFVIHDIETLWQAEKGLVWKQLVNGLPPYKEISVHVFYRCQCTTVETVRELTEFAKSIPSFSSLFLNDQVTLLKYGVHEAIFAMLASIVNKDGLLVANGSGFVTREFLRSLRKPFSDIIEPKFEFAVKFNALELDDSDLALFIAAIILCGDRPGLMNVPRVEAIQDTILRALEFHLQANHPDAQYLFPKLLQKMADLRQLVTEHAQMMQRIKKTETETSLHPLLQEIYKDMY

[10] = target: T3, Peroxisome proliferator-activated receptor gamma (Homo sapiens, UniProt P37231); test: Inhibition of human PPAR-gamma
T3 sequence (P37231 whole entry): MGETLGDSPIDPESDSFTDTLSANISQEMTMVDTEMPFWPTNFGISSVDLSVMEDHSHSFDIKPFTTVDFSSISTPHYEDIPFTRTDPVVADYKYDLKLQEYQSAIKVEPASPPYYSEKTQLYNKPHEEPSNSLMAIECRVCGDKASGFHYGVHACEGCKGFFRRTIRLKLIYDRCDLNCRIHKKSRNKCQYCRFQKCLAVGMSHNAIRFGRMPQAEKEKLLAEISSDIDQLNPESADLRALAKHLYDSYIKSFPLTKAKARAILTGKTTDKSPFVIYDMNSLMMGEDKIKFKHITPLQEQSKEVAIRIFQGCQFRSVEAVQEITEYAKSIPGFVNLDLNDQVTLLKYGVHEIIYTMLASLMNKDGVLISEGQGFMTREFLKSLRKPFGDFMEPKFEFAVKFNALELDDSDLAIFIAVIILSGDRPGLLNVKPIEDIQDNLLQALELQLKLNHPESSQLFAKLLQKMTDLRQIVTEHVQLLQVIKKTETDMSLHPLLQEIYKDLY

Estrogen receptor beta = Estrogen receptor beta (Homo sapiens, UniProt Q92731); test: Inhibition of human estrogen receptor beta
Chain of Estrogen receptor beta (Q92731 whole entry): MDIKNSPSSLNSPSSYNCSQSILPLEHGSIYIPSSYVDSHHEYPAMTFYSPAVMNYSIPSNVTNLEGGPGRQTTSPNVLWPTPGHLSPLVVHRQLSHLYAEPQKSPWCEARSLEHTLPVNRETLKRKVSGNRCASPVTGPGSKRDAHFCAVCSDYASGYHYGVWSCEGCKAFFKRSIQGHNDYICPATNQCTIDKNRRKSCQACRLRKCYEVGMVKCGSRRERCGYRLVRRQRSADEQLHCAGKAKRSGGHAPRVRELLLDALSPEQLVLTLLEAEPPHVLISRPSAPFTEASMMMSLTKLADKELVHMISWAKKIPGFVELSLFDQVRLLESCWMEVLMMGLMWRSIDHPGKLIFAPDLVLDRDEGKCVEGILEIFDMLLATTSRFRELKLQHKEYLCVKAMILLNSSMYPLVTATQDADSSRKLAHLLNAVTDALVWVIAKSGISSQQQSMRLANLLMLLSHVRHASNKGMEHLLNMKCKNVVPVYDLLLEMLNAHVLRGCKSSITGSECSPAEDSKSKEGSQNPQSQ

Glucocorticoid receptor = target: T4, Glucocorticoid receptor (Homo sapiens, UniProt P04150); test: Inhibition of human glucocorticoid receptor
T4 sequence (P04150 whole entry): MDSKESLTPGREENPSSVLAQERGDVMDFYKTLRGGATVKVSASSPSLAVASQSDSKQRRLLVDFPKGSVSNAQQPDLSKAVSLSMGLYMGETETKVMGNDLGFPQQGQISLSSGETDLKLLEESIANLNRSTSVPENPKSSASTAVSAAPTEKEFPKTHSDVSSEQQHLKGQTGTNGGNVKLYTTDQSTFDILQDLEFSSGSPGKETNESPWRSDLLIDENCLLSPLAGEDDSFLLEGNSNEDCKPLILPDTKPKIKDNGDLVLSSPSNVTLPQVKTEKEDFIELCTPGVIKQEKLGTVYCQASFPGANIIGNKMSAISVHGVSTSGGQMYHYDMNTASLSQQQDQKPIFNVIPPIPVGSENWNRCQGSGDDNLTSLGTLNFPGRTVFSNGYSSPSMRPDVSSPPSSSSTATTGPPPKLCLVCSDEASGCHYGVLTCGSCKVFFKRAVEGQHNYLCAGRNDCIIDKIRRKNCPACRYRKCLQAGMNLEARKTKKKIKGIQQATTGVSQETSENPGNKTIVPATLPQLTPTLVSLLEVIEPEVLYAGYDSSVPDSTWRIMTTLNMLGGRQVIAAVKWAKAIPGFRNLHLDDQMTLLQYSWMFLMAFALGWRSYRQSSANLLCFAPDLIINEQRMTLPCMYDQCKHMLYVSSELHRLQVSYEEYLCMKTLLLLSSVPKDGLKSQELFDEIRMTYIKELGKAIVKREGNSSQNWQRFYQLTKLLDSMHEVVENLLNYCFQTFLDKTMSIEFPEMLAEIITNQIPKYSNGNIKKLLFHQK

[11] = target: T5, Thyroid hormone receptor beta (Homo sapiens, UniProt P10828); test: Inhibition of human thyroid hormone receptor-beta
T5 sequence (P10828 whole entry): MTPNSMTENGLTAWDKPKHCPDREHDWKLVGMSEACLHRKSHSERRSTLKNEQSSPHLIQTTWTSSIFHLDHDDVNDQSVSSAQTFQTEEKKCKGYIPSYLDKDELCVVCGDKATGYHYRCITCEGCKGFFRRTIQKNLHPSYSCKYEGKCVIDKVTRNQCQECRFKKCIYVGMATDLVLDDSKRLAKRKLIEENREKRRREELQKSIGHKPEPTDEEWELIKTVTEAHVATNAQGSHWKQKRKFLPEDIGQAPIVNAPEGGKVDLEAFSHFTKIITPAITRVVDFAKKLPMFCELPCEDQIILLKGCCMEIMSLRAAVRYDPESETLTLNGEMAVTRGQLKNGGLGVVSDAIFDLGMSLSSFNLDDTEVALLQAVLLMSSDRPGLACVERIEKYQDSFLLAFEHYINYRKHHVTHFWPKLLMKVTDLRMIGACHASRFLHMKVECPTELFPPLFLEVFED

CCn1c(CCCc2ccc(-c3cnc(NS(=O)(=O)c4ccccc4)cn3)cc2)nn(Cc2ccc(C(C)(C)C)cc2)c1=O
IC50 [1]: 218 nM
Stability (Plasma): 131.2%
solubility at 24 h [2]: 4.9 µM (≈ 2.99 µg/mL)

CCn1c(CCCc2ccc(-c3cccc(NS(=O)(=O)c4ccccc4)c3)cc2)nn(Cc2ccc(C(C)(C)C)cc2)c1=O
IC50 [1]: 386 nM
Stability (Plasma): 136%
solubility at 24 h [2]: 0.037 µM (≈ 0.0225 µg/mL)

C/C(=C/C(=O)c1ccccc1)N[C@@H](Cc1ccc(OCCc2nc(-c3ccccc3)oc2C)cc1)C(=O)O
EC50 [3]: 240 nM

CCn1c(CCCc2ccc(OC(C)(C)C(=O)NS(=O)(=O)c3cccnc3)cc2)nn(Cc2ccc(C(C)(C)C)cc2)c1=O
IC50 [1]: 80 nM
remaining at 0.5 h, 1 µM [4]: 82.4%
remaining at 1 h, 1 µM [5]: 75.2%
remaining at 24 h, 1 µM [6]: 0.2%

CCn1c(CCCc2ccc(OC(C)(C)C(=O)NS(=O)(=O)c3ccc(C(F)(F)F)cc3)cc2)nn(Cc2ccc(C(C)(C)C)cc2)c1=O
IC50 [1]: 34 nM
remaining at 0.5 h, 1 µM [4]: 103%
remaining at 1 h, 1 µM [5]: 105%
remaining at 24 h, 1 µM [6]: 53.7%

CCn1c(CCCc2ccc(-c3ccc(NS(C)(=O)=O)cn3)cc2)nn(Cc2ccc(C(C)(C)C)cc2)c1=O
IC50 [1]: 113 nM
remaining at 24 h, 1 µM [6]: 105%
solubility at 24 h [2]: 0.423 µM (≈ 0.232 µg/mL)

CCn1c(CCCc2ccc(OC(C)(C)C(=O)NS(=O)(=O)C3CCCCC3)cc2)nn(Cc2ccc(C(C)(C)C)cc2)c1=O
IC50 [1]: 3 nM
remaining at 0.5 h, 1 µM [4]: 60.5%
remaining at 1 h, 1 µM [5]: 43.6%

CCn1c(CCCc2ccc(-c3ncc(NS(=O)(=O)c4ccccc4)cn3)cc2)nn(Cc2ccc(C(C)(C)C)cc2)c1=O
IC50 [1]: 114 nM
remaining at 24 h, 1 µM [6]: 119%
solubility at 24 h [2]: 0.091 µM (≈ 0.0556 µg/mL)

CCn1c(CCCc2ccc(-c3ccc(NS(=O)(=O)c4ccccc4)cc3)cc2)nn(Cc2ccc(C(C)(C)C)cc2)c1=O
IC50 [1]: 21 nM
Stability (Plasma): 124.7%
solubility at 24 h [2]: 0.018 µM (≈ 0.011 µg/mL)

CCn1c(CCCc2ccc(-c3ccc(NS(=O)(=O)c4ccc(-c5ccc(OC)cc5)cc4)cc3)cc2)nn(Cc2ccc(C(C)(C)C)cc2)c1=O
IC50 [1]: 4800 nM
remaining at 24 h, 1 µM [6]: 119%
solubility at 24 h [2]: 0.082 µM (≈ 0.0586 µg/mL)
AUC [7]: 23000 ng·h/mL
Cmax [8]: 7.2 µM
IC50 [9]: > 100000 nM
IC50 [10]: > 100000 nM
IC50 (Estrogen receptor beta): 34800 nM
IC50 (Glucocorticoid receptor): 32000 nM
IC50 [11]: > 69000 nM
